The record followed here is ChEMBL document CHEMBL1151231, “Antitumor agents. 233. Lantalucratins A-F, new cytotoxic naphthoquinones from Lantana involucrata” (J Nat Prod, 2004).

The test system of experiment [1] is HOS. The experiment in a line: Cytotoxicity against human HOS cells after 3 days by SRB assay. It is filed as functional, cell-based. To be noted: 72 h. The procedure, abridged:
(§1)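 Freshly trypsinized cells were seeded at 1500-7500 cells per well with test compound added from DMSO-diluted stock and cultured for 3 days. Attached cells were fixed with cold 50% trichloroacetic acid, stained with 0.4% sulforhodamine B, and the bound dye was solubilized and read at 562 nm. IC50 is the concentration giving a 50% drop in absorbance, or growth, relative to untreated cells.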

For experiment [2], the system named is MCF7. The experiment in a line: Cytotoxicity against human MCF7 cells after 3 days by SRB assay. Type of experiment: functional, cell-based. To be noted: MCF7, 72 h. The procedure, abridged: as §1
Experiment [3] concerns KB. The experiment in a line: Cytotoxicity against etoposide-resistant human KB cells after 3 days by SRB assay. It is filed as functional, cell-based. To be noted: 72 h. In outline:
as §1

Experiment [4] is described as follows: Cytotoxicity against human U87MG cells after 3 days by SRB assay. It is filed as functional, cell-based, U-87MG ATCC. To be noted: U-87 MG, 72 h. In outline:
as §1

Experiment [5] relates to 1A9. The experiment is described as follows: Cytotoxicity against paclitaxel-resistant human 1A9 cells after 3 days by SRB assay. It is filed as functional, cell-based. To be noted: 1A9, 72 h. In outline:
as §1

Experiment [6] relates to KB. The experiment in a line: Cytotoxicity against camptothecin-resistant human KB cells after 3 days by SRB assay. It is filed as functional, cell-based. To be noted: 72 h. In outline:
as §1

Experiment [7] has as its system A549. The experiment is described as follows: Cytotoxicity against human A549 cells after 3 days by SRB assay. Type of experiment: functional, cell-based. To be noted: A549, 72 h. The procedure, abridged: as §1
Experiment [8] concerns KB. The experiment in a line: Cytotoxicity against human KB cells after 3 days by SRB assay. To be noted: 72 h. It is filed as functional, cell-based. In outline: as §1
In experiment [9] the test system is 1A9. The experiment is described as follows: Cytotoxicity against human 1A9 cells after 3 days by SRB assay. Type of experiment: functional, cell-based. To be noted: 1A9, 72 h. In outline: as §1
Experiment [10] in a line: Cytotoxicity against vincristine-resistant human KBVIN cells after 3 days by SRB assay. It is filed as functional, cell-based. To be noted: 72 h. The procedure, abridged: as §1
Experiment [11] has as its system CAKI-1. The experiment in a line: Cytotoxicity against human Caki1 cells after 3 days by SRB assay. It is filed as functional, cell-based. To be noted: CAKI-1, 72 h. In outline:
as §1

Experiment [12] concerns CAKI-1. The experiment is described as follows: Cytotoxicity against human Caki1 cells at 10 uM after 3 days by SRB assay. To be noted: for inhibition at 10 µM: CAKI-1, 72 h. Type of experiment: functional.
Experiment [13] relates to 1A9. The experiment in a line: Cytotoxicity against paclitaxel-resistant human 1A9 cells at 10 uM after 3 days by SRB assay. Type of experiment: functional. To be noted: for inhibition at 10 µM: 1A9, 72 h.
Experiment [14] has as its system KB. The experiment in a line: Cytotoxicity against human KB cells at 10 uM after 3 days by SRB assay. It is filed as functional.
For experiment [15], the system named is KB. The experiment is described as follows: Cytotoxicity against etoposide-resistant human KB cells at 10 uM after 3 days by SRB assay. Type of experiment: functional.
Experiment [16] concerns KB. The experiment in a line: Cytotoxicity against vincristine-resistant human KBVIN cells at 10 uM after 3 days by SRB assay. It is filed as functional.
Experiment [17] has as its system KB. The experiment in a line: Cytotoxicity against camptothecin-resistant human KB cells at 10 uM after 3 days by SRB assay. Type of experiment: functional, cell-based.
For experiment [18], the system named is HOS. The experiment is described as follows: Cytotoxicity against human HOS cells at 10 uM after 3 days by SRB assay. Type of experiment: functional, cell-based.
Experiment [19] can be described thus: (§2) Cytotoxicity against human U87MG cells at 10 uM after 3 days by SRB assay. To be noted: U-87 MG, 72 h. Type of experiment: functional, U-87MG ATCC.
In experiment [20] the test system is A549. The experiment in a line: Cytotoxicity against human A549 cells at 10 uM after 3 days by SRB assay. It is filed as functional.
For experiment [21], the system named is 1A9. The experiment is described as follows: Cytotoxicity against human 1A9 cells at 10 uM after 3 days by SRB assay. Type of experiment: functional, cell-based.
Experiment [22] concerns MCF7. The experiment is described as follows: Cytotoxicity against human MCF7 cells at 10 uM after 3 days by SRB assay. To be noted: MCF7, 72 h. Type of experiment: functional.
In another experiment the test system is U-87MG ATCC. The description is as §2. It is filed as functional.

Calls of active or inactive are those of the source. The rule behind the calls is not given here. Where only a bound is given, the exact number is not on record here.

Regarding `C=C(C)C1CC2=C(O1)c1ccccc1C(=O)C2=O` (configuration not stated), the IC50 with HOS [1] turned out to be 4 µM; in the experiment with MCF7 [2], 1.2 µM; with KB [3] it was 3 µM; in [4], 3.4 µM; in the experiment on 1A9 [5], 2.3 µM; in the experiment on KB [6], 2.2 µM. In addition, the IC50 came out at 2.7 µM in the experiment with A549 [7]; 3 µM with KB [8]; 2.1 µM in the experiment on 1A9 [9]; 3.9 µM in experiment [10]; 9.6 µM with CAKI-1 [11].
In the case of `C=C(C)C1CC2=C(O1)C(=O)c1ccccc1C2=O` (stereo not drawn) [DEHYDROISO-ALPHA-LAPACHONE], the IC50 came out at 3.6 µM in the experiment on HOS [1]; 1.2 µM in the experiment on MCF7 [2]; 3.5 µM in the experiment on KB [3]; 2.6 µM in experiment [4]; 2.8 µM in the experiment on 1A9 [5]; 3.2 µM with KB [6]. In addition, the IC50 in the experiment with A549 [7] is 6.4 µM; in the experiment on KB [8], 4.1 µM; in the experiment on 1A9 [9], 2.6 µM; in experiment [10], 5.7 µM; in the experiment on CAKI-1 [11], more than 10 µM. The same compound showed an inhibition at 10 µM in the experiment on CAKI-1 [12] of 26%.
For `C=C(C)C1CC2=C(O1)c1cccc(OC)c1C(=O)C2=O` (configuration not stated) [LANTALUCRATIN A], the inhibition at 10 µM in the experiment on 1A9 [13] worked out at 45%; with KB [14] (72 h) it was 46%; with KB [15] (72 h), 43%; in the experiment with KB [16] (72 h), 17%. Further, the half-maximal inhibitory concentration (IC50) in the experiment on HOS [1] is 4.8 µM; with MCF7 [2] it was 1.6 µM; with KB [3] it was more than 5 µM; in experiment [4], 4.7 µM; in the experiment with 1A9 [5], more than 5 µM; in the experiment with KB [6] it was 2.1 µM. The IC50 is 3.3 µM with A549 [7], more than 5 µM in the experiment on KB [8], 3.9 µM with 1A9 [9] and more than 5 µM in experiment [10]. In the experiment with CAKI-1 [12], the result was inactive.
Consider `C=C(C)C1CC2=C(O1)c1cccc(O)c1C(=O)C2=O` (configuration not stated) [LANTALUCRATIN B], for which the IC50 came out at 2.5 µM in the experiment with HOS [1]; 1 µM with MCF7 [2]; 2.1 µM in the experiment with KB [3]; 1.9 µM in experiment [4]; 2.1 µM in the experiment with 1A9 [5]; 1 µM in the experiment on KB [6]. Besides, the IC50 in the experiment with A549 [7] was 1.8 µM; in the experiment with KB [8], 2.3 µM; with 1A9 [9] it was 1.5 µM; in [10], 2.4 µM; with CAKI-1 [11], more than 5 µM. Besides, the inhibition at 10 µM in the experiment with CAKI-1 [12] was found to be 16%.
For the compound `C=C(C)C1CC2=C(O1)c1ccc(O)cc1C(=O)C2=O` (configuration not stated) [LANTALUCRATIN C], the 50% inhibitory concentration (IC50) in the experiment with HOS [1] was 4.7 µM; in the experiment on MCF7 [2] it was 4.9 µM; in the experiment on KB [3], 5.8 µM; in [4] it was 7.3 µM; in the experiment with 1A9 [5], 6.5 µM; with KB [6] it was 5.2 µM. In addition, the 50% inhibitory concentration (IC50) with A549 [7] was determined as 6 µM; with KB [8] it was 6.9 µM; with 1A9 [9], 9.4 µM; in experiment [10] it was 6.3 µM.
`C=C(C)C(O)CC1=C(OC)C(=O)c2c(OC)cccc2C1=O` (configuration not stated) [LANTALUCRATIN D]: the inhibition at 10 µM with 1A9 [13] stood at 14%; in experiment [19], 8%; in the experiment on A549 [20] (A549, 72 h), 7%; with MCF7 [22], 20%. The result in the experiment on KB [17], with HOS [18], in the experiment on 1A9 [21], in the experiment on KB [14], with KB [15] and in the experiment on KB [16] was inactive. For the same compound, in the experiment on CAKI-1 [12], the result was inactive. The IC50 (in the experiment with MCF7 [2]; in [4]; in the experiment on 1A9 [5]; in the experiment with A549 [7]) was more than 10 µM throughout.
Consider `C=C(C)C(O)CC1=C(OC)C(=O)c2c(OC)ccc(O)c2C1=O` (configuration not stated) [LANTALUCRATIN E], for which the outcome in the experiment with KB [17], with KB [14], with KB [15] and with KB [16] was inactive. Besides, the 50% inhibitory concentration (IC50) with HOS [1] was found to be 8.7 µM; in the experiment with MCF7 [2] it was 5.5 µM; in experiment [4], 7 µM; with 1A9 [5] it was 2.5 µM; in the experiment with A549 [7], 8.7 µM; in the experiment on 1A9 [9], 1.3 µM. This compound also returned an IC50 in the experiment on CAKI-1 [11] of more than 10 µM. Besides, the inhibition at 10 µM with CAKI-1 [12] came to 8%.
Turning to `C=C(C)C(O)CC1=C(OC)C(=O)c2cc(OC)c(O)c(O)c2C1=O` (configuration not stated) [LANTALUCRATIN F], the outcome in the experiment on 1A9 [13], with KB [17], in the experiment on HOS [18], in the experiment on U-87MG ATCC, in the experiment on A549 [20] and in the experiment on 1A9 [21] was inactive. Moreover, the result in the experiment with KB [14], with KB [15] and in the experiment with KB [16] was inactive. Further, the IC50 with MCF7 [2] and in the experiment on CAKI-1 [11] was more than 10 µM each time. Also, the inhibition at 10 µM with MCF7 [22] was 9%; with CAKI-1 [12] it was 13%.
Turning to `CC1(C)CCC2=C(O1)c1ccccc1C(=O)C2=O` [LAPACHONE], the IC50 with HOS [1] stood at 1.4 µM; in the experiment on MCF7 [2] it was 0.8 µM; in the experiment on KB [3], 1.8 µM; in experiment [4] it was 2 µM; in the experiment on 1A9 [5], 0.8 µM; in the experiment with KB [6], 1 µM. For the same compound, the IC50 is 1.5 µM in the experiment with A549 [7]; 1.2 µM in the experiment with KB [8]; 0.8 µM with 1A9 [9]; 2.2 µM in experiment [10]; more than 5 µM in the experiment with CAKI-1 [11]. The compound further returned an inhibition at 10 µM with CAKI-1 [12] of 42%.
